Legend:
[1] = AUC (0 to infinity) in C57Bl6 mouse at 10 mg/kg, iv administered as single dose; format: ADME, organism-based; design: dose 10 mg/kg, time infinity, route intravenous; details: in vivo
Summary of the method: (§1)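 C57Bl/6 mice were given single intravenous or oral doses (oral at 10 and 100 mg/kg). Plasma PK parameters were CL, AUC0-inf, t1/2, Cmax and %F.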

[2] = AUC (0 to infinity) in rat at 250 mg/kg administered twice daily for 28 days with 2 week recovery; format: ADME, organism-based; design: dose 250 mg/kg, time infinity; details: in vivo
[3] = Cmax in dog at 15 mg/kg, po administered as single dose; format: ADME, organism-based, Canis lupus familiaris; design: dose 15 mg/kg, route oral; details: in vivo
Summary of the method: (§2)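 Dogs were given single intravenous doses, or oral doses from 5 to 50 mg/kg. Plasma PK parameters were CL, AUC0-inf, t1/2, Cmax and %F.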

[4] = Clearance in C57Bl6 mouse at 10 mg/kg, iv administered as single dose; format: ADME, organism-based; details: in vivo; summary of the method: as §1
[5] = Permeability across basolateral to apical side in human Caco2 cells; format: ADME, cell-based; details: Caco-2, read-out: permeability
[6] = Cmax in C57Bl6 mouse at 100 mg/kg, po administered as single dose; format: ADME, organism-based; design: dose 100 mg/kg, route oral; details: in vivo; summary of the method: as §1
[7] = AUC (0 to infinity) in dog at 50 mg/kg, po administered as single dose; format: ADME, organism-based, Canis lupus familiaris; design: dose 50 mg/kg, route oral, time infinity; details: in vivo; summary of the method: as §2
[8] = Cmax in Sprague-Dawley rat at 50 mg/kg, po administered as single dose; format: ADME, organism-based; design: dose 50 mg/kg, route oral; details: in vivo
Summary of the method: (§3)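 Sprague-Dawley rats were given single doses, intravenous at 10–50 mg/kg or oral at 10, 25 and 50 mg/kg. Plasma PK parameters were CL, AUC0-inf, t1/2, Cmax and %F.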

[9] = Half life in dog at 25 mg/kg, iv administered as single dose; format: ADME, organism-based, Canis lupus familiaris; details: in vivo
Summary of the method: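 Dogs were dosed once, by iv injection or orally, with oral doses spanning 5 to 50 mg/kg. Plasma pharmacokinetic parameters were derived: CL, AUC0-inf, t1/2, Cmax and %F.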

[10] = AUC (0 to infinity) in dog at 3 mg/kg, iv administered as single dose; format: ADME, organism-based, Canis lupus familiaris; design: dose 3 mg/kg, time infinity, route intravenous; details: in vivo; summary of the method: as §2
[11] = Cmax in Sprague-Dawley rat at 10 mg/kg, po administered as single dose; format: ADME, organism-based; design: dose 10 mg/kg, route oral; details: in vivo; summary of the method: as §3
[12] = Aqueous solubility of the compound at pH 7.4; format: physicochemical
[13] = Clearance in Sprague-Dawley rat at 50 mg/kg, iv administered as single dose; format: ADME, organism-based; details: in vivo; summary of the method: as §3
[14] = Stability in rat microsomes assessed as parent compound remaining after 90 mins in presence of phase 1 and 2 metabolic cofactors; format: ADME, Microsome; details: read-out: Stability
[15] = AUC (0 to infinity) in Sprague-Dawley rat at 25 mg/kg, po administered as single dose; format: ADME, organism-based; design: dose 25 mg/kg, time infinity, route oral; details: in vivo; summary of the method: as §3
[16] = Half life in Sprague-Dawley rat at 25 mg/kg, iv administered as single dose; format: ADME, organism-based; details: in vivo
Summary of the method: (§4)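 Sprague-Dawley rats each received one dose of drug, either iv across 10-50 mg/kg or orally at 10, 25 and 50 mg/kg. Plasma pharmacokinetics covered CL, AUC0-inf, t1/2, Cmax and Tmax. Oral bioavailability (%F) was obtained from the oral and iv exposures.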

[17] = Oral bioavailability in Sprague-Dawley rat at 50 mg/kg administered as single dose; format: ADME, organism-based; details: in vivo; summary of the method: as §4
[18] = AUC (0 to infinity) in Sprague-Dawley rat at 50 mg/kg, iv administered as single dose; format: ADME, organism-based; design: dose 50 mg/kg, time infinity, route intravenous; details: in vivo; summary of the method: as §3
[19] = AUC (0 to infinity) in C57Bl6 mouse at 100 mg/kg, po administered as single dose; format: ADME, organism-based; design: dose 100 mg/kg, time infinity, route oral; details: in vivo; summary of the method: as §1
[20] = Clearance in dog at 1 mg/kg, iv administered as single dose; format: ADME, organism-based, Canis lupus familiaris; details: in vivo; summary of the method: as §2
[21] = Stability in human microsomes assessed as parent compound remaining after 90 mins in presence of phase 1 and 2 metabolic cofactors; format: ADME, Microsome; details: read-out: Stability
[22] = Intrinsic clearance in human liver microsomes; format: ADME, Microsome; details: read-out: CLH
[23] = Oral bioavailability in C57Bl6 mouse at 100 mg/kg administered as single dose; format: ADME, organism-based; details: in vivo
Summary of the method: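 C57Bl/6 mice received a single oral dose of 10 or 100 mg/kg, with iv dosing run for comparison. Plasma AUC0-inf, t1/2, Cmax and oral bioavailability (%F) were determined.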

[24] = Clearance in C57Bl6 mouse at 50 mg/kg, iv administered as single dose; format: ADME, organism-based; details: in vivo; summary of the method: as §1
[25] = AUC (0 to infinity) in Sprague-Dawley rat at 50 mg/kg, po administered as single dose; format: ADME, organism-based; design: dose 50 mg/kg, route oral, time infinity; details: in vivo; summary of the method: as §3
[26] = Half life in C57Bl6 mouse at 50 mg/kg, iv administered as single dose; format: ADME, organism-based; details: in vivo; summary of the method: as §1
[27] = Aqueous solubility of the compound at pH 1; format: physicochemical
[28] = Drug uptake in C57Bl6 mouse plasma at 50 mg/kg, po administered as single dose measured at 1 hr post-dose; format: ADME, organism-based; details: in vivo
Summary of the method: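 C57Bl/6 mice received a single oral dose of 50 mg/kg. Drug levels were compared in plasma and other organs over time after dosing.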

[29] = Half life in C57Bl6 mouse at 100 mg/kg, po administered as single dose; format: ADME, organism-based; details: in vivo; summary of the method: as §1
[30] = Clearance in dog at 10 mg/kg, iv administered as single dose; format: ADME, organism-based, Canis lupus familiaris; details: in vivo; summary of the method: as §2
[31] = Half life in Sprague-Dawley rat at 50 mg/kg, iv administered as single dose; format: ADME, organism-based; details: in vivo; summary of the method: as §4
[32] = AUC (0 to infinity) in dog at 1 mg/kg, iv administered as single dose; format: ADME, organism-based, Canis lupus familiaris; design: dose 1 mg/kg, route intravenous, time infinity; details: in vivo; summary of the method: as §2
[33] = AUC (0 to infinity) in dog at 10 mg/kg, iv administered as single dose; format: ADME, organism-based, Canis lupus familiaris; design: dose 10 mg/kg, time infinity, route intravenous; details: in vivo; summary of the method: as §2
[34] = Oral bioavailability in Sprague-Dawley rat at 25 mg/kg administered as single dose; format: ADME, organism-based; details: in vivo; summary of the method: as §4
[35] = AUC (0 to infinity) in dog at 15 mg/kg, po administered as single dose; format: ADME, organism-based, Canis lupus familiaris; design: dose 15 mg/kg, route oral, time infinity; details: in vivo; summary of the method: as §2
[36] = AUC (0 to infinity) in dog at 150 mg/kg, po administered as single dose; format: ADME, organism-based, Canis lupus familiaris; design: dose 150 mg/kg, time infinity, route oral; details: in vivo

Question: Which results are given for O[C@H](C[C@H]1c2c(F)cccc2-c2cncn21)[C@H]1CC[C@H](O)CC1 [NAVOXIMOD]?
Answer: AUC(0-inf) [1]: 6130 ng·h/mL; AUC(0-inf) [2]: 22500 ng·h/mL; Cmax [3]: 1400 ng/mL; clearance [4]: 27.5 mL/min/kg; Papp B→A [5]: 35 ×10⁻⁶ cm/s; Cmax [6]: 14200 ng/mL; AUC(0-inf) [7]: 8640 ng·h/mL; Cmax [8]: 10000 ng/mL; half-life [9]: 6.9 h; AUC(0-inf) [10]: 901 ng·h/mL; Cmax [11]: 1560 ng/mL; solubility [12]: > 200 µM; clearance [13]: 23.2 mL/min/kg; remaining at […] [14]: > 85%; AUC(0-inf) [15]: 7980 ng·h/mL; half-life [16]: 1.25 h; bioavailability [17]: 44.1%; AUC(0-inf) [18]: 35000 ng·h/mL; AUC(0-inf) [19]: 60200 ng·h/mL; clearance [20]: 59.3 mL/min/kg; remaining at […] [21]: > 85%; predicted hepatic clearance [22]: 8.52 mL/min/kg; bioavailability [23]: 87%; clearance [24]: 25 mL/min/kg; AUC(0-inf) [25]: 15400 ng·h/mL; half-life [26]: 3 h; solubility [27]: > 200 µM; Drug uptake [28]: Active; half-life [29]: 3.3 h; clearance [30]: 53.7 mL/min/kg; half-life [31]: 1 h; AUC(0-inf) [32]: 282 ng·h/mL; AUC(0-inf) [33]: 3130 ng·h/mL; bioavailability [34]: 60.4%; AUC(0-inf) [35]: 1040 ng·h/mL; AUC(0-inf) [36]: 57800 ng·h/mL

— ChEMBL document CHEMBL4364294 (J Med Chem, 2019)
